Compound activity deposited in PubChem BioAssay by Johns Hopkins Ion Channel Center.
Rows were chosen to be rich in hits. Some 2.3% of all compounds tested hit in one or more screens of this group.
TRPC4 agonist: activators of mouse TRPC4 channel | HEK293 TRPC4beta/mu-opioid, Fluo4 calcium fluorescence; stronger effect = higher value | B-score at 10 µM | 0.49% of 310,000 active;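 active = B-score above 5 SD of library B-scores, and initial fluorescence ratio not above library mean plus 5 SD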;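 also: positive B-score marks a calcium rise read as TRPC4 activation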
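System – HEK293 cells stably co-expressing mouse TRPC4beta and mu-opioid receptor · Signal – Fluo4 calcium-sensitive dye fluorescence, kinetic, 1 Hz baseline · Benchmarks – buffer (low) and maximal DAMGO (high) · Read-out – B score of integrated fluorescence ratio per well · Incubation – dye loading 45 min room temperature, 110 s kinetic read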
TRPC6 inhibitor: inhibitors of mouse TRPC6 channel. B-score at 10 µM. HEK293-TRPC6, membrane potential dye, ACh-evoked depolarization; stronger effect = lower value. Q61143. 1.1% of 310,000 active. AID 2553;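 active = B-score under library mean minus 3 SD, initial fluorescence not abnormally high, positive integrated signal ratio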;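 also: B-score derived from integrated fluorescence ratio over the kinetic read; more negative B-score means stronger inhibition of depolarization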
TRPC4 potent: allosteric potentiators of mouse TRPC4 channel. Q9QUQ5. HEK293 TRPC4beta/mu-opioid, DAMGO EC20, Fluo-4 Ca2+ flux; stronger effect = higher value. B-score at 10 µM. 0.42% of 310,000 active. AID 2227;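 active = B-score of calcium response area above 5 SD of library B-scores, with initial fluorescence ratio within 5 SD of library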
TRPC4 inh: blocks the mouse TRPC4 cation channel | Q9QUQ5 | HEK293 TRPC4beta/mu-opioid, DAMGO-evoked Fluo4 calcium flux; stronger effect = lower value | B-score at 10 µM | 0.39% of 300,000 active | AID 2247;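 active = B-score over 3 SD under the library average, no early fluorescence shift, positive overall ratio signal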
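Assay system: HEK293 cells with stable TRPC4beta plus mu-opioid receptor expression. Dosing: single dose. Measured by: Fluo4 Ca2+ flux fluorescence. Also added: DAMGO in two steps, submaximal then maximal. Read-out: B score from integrated Fluo4 fluorescence ratio.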
TRPC6 act: mouse TRPC6 channel activation; HEK293-TRPC6 membrane potential dye fluorescence; stronger effect = higher value; B-score at 10 µM; 0.13% of 310,000 active; AID 2550;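 active = B-score of the integrated fluorescence ratio above library mean plus 3 SD, and starting fluorescence ratio within library mean plus 5 SD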;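 also: higher score means more depolarization so channel activation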
Large screens that a line does not name were inactive.

COc1ccc(C(CNCC(O)COc2c(C)ccc(C)c2C)N(C)C)cc1 (stereo not given)	TRPC4 agonist 68
CCOC(=O)c1cn(Cc2ccccc2)c2cc(C)nn2c1=O	none
Cc1ccnc(NC(=O)c2cc3ccccc3oc2=O)c1	none
CCOC(=O)c1c(N2C(=O)Nc3ccccc3N2O)sc2c1CCCCC2	none
COc1ccc(NC(=O)CCS(=O)(=O)c2cccc3nonc23)cc1Cl	none
CCOc1ccnc2c1c(=O)n(Cc1cc(OC)cc(OC)c1)c(=O)n2C	none
Cn1c2c(c(=O)n(C)c1=O)NC1(N2)C(=O)Nc2ccccc21 (stereo not given)	none
Nc1ccc(Sc2ccccc2CC(=O)O)cc1	none
COc1ccc(N2C(=O)C3CCCN3C2c2cc(OC)c(OC)c(OC)c2)cc1 (stereo not given)	none
NCCc1nnc(SCc2ccccc2)o1	TRPC4 potent 16
CN(CCO)c1c2c(nc3cc(-c4cccc(F)c4)nn13)CCCC2	none
COc1ccc(-n2c(C)cc(/C=C3\C(=N)N4N=C(CC(=O)N5CCOCC5)SC4=NC3=O)c2C)cc1	none
Cc1ccc(C2N(c3ccc(Cl)c(Cl)c3)C(=O)C3CCCN32)o1 (stereo not given)	TRPC4 agonist 122, TRPC4 potent 15
COC(=O)[C@H](Cc1ccccc1)NC(=O)c1ccc2ccccc2n1	TRPC4 potent 16
O=c1[nH][nH]c(-c2ccccc2)c1C=Nc1ccc(Cl)cc1	TRPC4 potent 84
COCCNC(=O)/C(C#N)=C/C=C/c1ccccc1	none
CCCCN(CC)CCNC(=O)Cn1cc2c(n1)-c1c(oc(C(=O)N3CCCC3)c1C)CC2	TRPC4 agonist 125
CC1Oc2ccccc2C=C1/C=N/Nc1ccc(C(=O)O)cc1 (stereo not given)	TRPC4 inh -5
NS(=O)(=O)c1ccc(Oc2ccc(S(N)(=O)=O)cc2)cc1	TRPC4 potent 96
COc1ccc(S(=O)(=O)NC(C)C(=O)NCCN2CCOCC2)cc1Cl (stereo not given)	none
COc1cccc(CNCc2ccccn2)c1OC	TRPC4 agonist 63, TRPC4 inh -6
Oc1cccc(C2c3[nH]c4ccccc4c3CCN2Cc2ccc3c(c2)CCO3)c1 (stereo not given)	TRPC4 inh -6
C(=N\Nc1ncnc2sc3c(c12)CCC3)/c1ccncc1	none
O=C(NNC(=S)Nc1ccccc1)c1cccs1	none
COc1ccc(/C=N/n2c(SC)nnc2-c2ccccc2)cc1C	TRPC4 potent 34
OC1(c2ccccc2)CN(c2ccccc2)C2=[N+]1CCS2 (stereo not given)	TRPC4 agonist 72, TRPC4 inh -9
COc1ccc(C(=O)CN2CCN(CCN3C(=O)c4cccc5cccc(c45)C3=O)CC2)cc1	TRPC4 potent 15
CCCCCc1ccc(OCCC[n+]2ccccc2)c(CCCCC)c1	none
CC1(C)CC(=O)c2cc(C(=O)NCc3ccco3)c(=O)n(-c3ccc(Cl)cc3)c2C1	TRPC4 agonist 121
CCOC(=O)C1(Cc2ccc(Cl)cc2)CCN(C(=O)c2ccoc2)CC1	none
OC1(c2cccs2)CN(c2ccc(Cl)cc2)C2=[N+]1CCCC2 (stereo not given)	TRPC4 inh -6
COc1ccc(CCN(C)CCCN2CC(c3ccccc3)CC2=O)cc1OC (stereo not given)	none
CCOC(=O)c1c(C)[nH]c(C)c1S(=O)(=O)NC1CCN(C(=O)OCC)CC1	none
CCCCNC(=O)Nc1nc2ccc(CC)cc2s1	none
COc1ccc(-n2c3c(cc(C(=O)NNc4ccccc4)c2=O)C(=O)CC(C)(C)C3)cc1	TRPC4 agonist 70
O=C(N/N=C/c1c(O)ccc2ccccc12)c1cccc(C(F)(F)F)c1	TRPC4 potent 12
Cn1c2ccccc2c(=O)c2c(=O)n(C3CCCCC3)c(-c3ccco3)nc21	TRPC4 agonist 116
CNC(=S)N1N=C(c2ccc(C)cc2)CC1c1ccc(OC)c(OC)c1 (stereo not given)	none
Brc1ccc(OCc2ccccc2)c(CNCC2CCCO2)c1 (stereo not given)	TRPC4 inh -6
Cc1ccc2nc(Cl)c3cc(C(=O)N(CCN(C)C)Cc4ccco4)sc3c2c1	TRPC4 agonist 54
CCc1ccc(CNc2ccc3c(c2)ncn3C(C)(C)C)cc1	none
COCCN(C(=O)c1ccccc1F)c1nc(-c2ccc(OC)cc2)cs1	none
COc1cccc(C(=O)NC2CCCN(C3Cc4ccccc4C3)C2)c1OC (stereo not given)	TRPC4 agonist 90
O=C(Nc1cccc(-c2ccc(F)cc2)c1)C1CCCN(Cc2cccnc2)C1 (stereo not given)	none
COC(=O)Cc1c(C(=O)OC)nnn1-c1ccc(OC(F)(F)F)cc1	none
Cc1nonc1NC(=O)CSc1nnnn1-c1ccccc1	none
CCOC(=O)N1CCC(NC(=O)C2=CCN(S(=O)(=O)c3ccc(OC)cc3)CC2)CC1	none
Clc1ccc(OCCn2ccnc2)c(Br)c1	TRPC4 potent 21
O=C(NCCCN1CCOCC1)c1ccc(NC(=O)C2COc3ccccc3O2)cc1 (stereo not given)	TRPC4 agonist 78, TRPC4 inh -6
O=C(Nc1ccc(Br)cc1)C1CCN(C(=O)c2ccco2)CC1	none
O=c1[nH]c(-[n+]2ccc3ccccc3c2)c(/C=N/N=C(\[O-])c2ccccc2)s1	TRPC4 inh -6
CN(C)C(CNC(=S)Nc1ccccc1Cl)c1cccnc1 (stereo not given)	TRPC4 agonist 104
Cc1ccc2c(CN(C)Cc3cccc(Cl)c3)cc(=O)oc2c1C	TRPC4 potent 11
CC(=O)C1=C(O)C(=O)N(Cc2ccco2)C1c1ccc2c(c1)OCO2 (stereo not given)	TRPC4 inh -7
CCOC(=O)c1c(NC(=O)C2CC(Cl)=CCC2C(=O)O)sc2c1CCCCC2 (stereo not given)	TRPC4 inh -6
CCCCN(C)CC(O)Cn1cc(/C=C/C(=O)c2cccs2)c2ccccc21 (stereo not given)	none
Cc1ccc(N2CC(C(=O)Nc3ccc(S(=O)(=O)Nc4ncccn4)cc3)CC2=O)cc1C (stereo not given)	none
CN(Cc1c(C(=O)N/N=C/c2cccs2)nnn1-c1nonc1N)c1ccccc1	none
CC1CCCCC1NC(=O)c1ccc(S(=O)(=O)N2CCCC2)cc1 (stereo not given)	none
CCCCCCc1cc2cc(-c3nnc(-c4ccccc4O)o3)c(=O)oc2cc1O	TRPC4 potent 25
Clc1ccc(CN2C3=NCCN3c3ccccc32)cc1	TRPC4 inh -6
COc1ccc(N(C)S(=O)(=O)c2cccc(C(=O)N3CCN(S(=O)(=O)c4ccc(C)cc4)CC3)c2)cc1	TRPC6 inhibitor -8.3, TRPC6 act 12
CC(C)(C)C(=O)N1CCN(c2ccc([N+](=O)[O-])cc2-n2cccc2)CC1	TRPC4 potent 16
CN(C)c1ccc(C(C(=O)NC2CCCC2)N(C(=O)c2ccco2)C2CC2)cc1 (stereo not given)	none
